Experimental data: BindingDB's records for doi:10.1021/jm00080a008 (Merck Sharp and Dohme Research Laboratories, 1992)

How the values were obtained:
Myeloperoxidase [1] = target: T1, Myeloperoxidase (Homo sapiens, UniProt P05164); test: ChEBML_223053
T1 sequence (P05164 whole entry): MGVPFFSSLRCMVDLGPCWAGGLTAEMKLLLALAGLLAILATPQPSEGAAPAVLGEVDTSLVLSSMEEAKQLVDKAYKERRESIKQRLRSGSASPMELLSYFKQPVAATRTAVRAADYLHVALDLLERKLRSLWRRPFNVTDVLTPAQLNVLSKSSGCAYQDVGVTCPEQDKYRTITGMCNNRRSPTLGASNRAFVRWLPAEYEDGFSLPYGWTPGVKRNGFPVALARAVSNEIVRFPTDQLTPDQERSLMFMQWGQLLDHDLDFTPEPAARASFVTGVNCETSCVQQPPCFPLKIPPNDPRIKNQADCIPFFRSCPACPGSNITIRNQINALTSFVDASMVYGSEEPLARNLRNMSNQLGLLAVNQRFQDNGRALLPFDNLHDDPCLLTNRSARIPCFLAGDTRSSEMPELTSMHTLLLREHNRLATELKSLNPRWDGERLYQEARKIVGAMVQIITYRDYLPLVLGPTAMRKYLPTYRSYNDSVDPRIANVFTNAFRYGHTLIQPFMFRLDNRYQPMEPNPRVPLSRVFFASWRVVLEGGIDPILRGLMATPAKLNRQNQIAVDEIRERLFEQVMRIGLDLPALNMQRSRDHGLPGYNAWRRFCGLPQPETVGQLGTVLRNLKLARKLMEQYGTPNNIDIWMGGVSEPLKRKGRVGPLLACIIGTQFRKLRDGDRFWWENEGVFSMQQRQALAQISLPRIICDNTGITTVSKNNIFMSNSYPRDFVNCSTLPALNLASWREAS
Experimental: (§1) Compound was tested for the induction of nonspecific myeloperoxidase (MPO) release

Myeloperoxidase [2] = target: T1, Myeloperoxidase; test: as §1
Outline: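 Freshly isolated human PMN (Ficoll-Hypaque, erythrocytes lysed with NH4Cl/EDTA/KHCO3), 4×10^5/mL in HBSS. Preincubated with compound or 1% aqueous DMSO 20 min at 37 °C, then cytochalasin B (5 μg/mL final) 5 min. Stimulated 5 min at 37 °C with C5a or fMLF, or no stimulus for nonspecific release. MPO read with dimethoxybenzidine/H2O2 at pH 6.0, azide-quenched at 2 min, A450. Duplicate or triplicate.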

| SMILES | EC50 (Myeloperoxidase [1]) [µM] | EC50 (Myeloperoxidase [2]) [µM] |
| --- | --- | --- |
| Cc1cc(N)c2cc(NC(=O)Nc3ccc4nc(C)cc(N)c4c3)ccc2n1 [Aminoquinuride] | < 3 | – |
| Cc1cc(N)c2cc(NC(=O)/C=C/c3ccccc3Cl)ccc2n1 [MLS000737665] | – | < 3 |
